Assay results taken from paper PMC2765529 (Journal of medicinal chemistry, 2009).
Where “and” joins values, the source holds several entries; their conditions need not be identical. Equal values may be shown once. Blank lines part the entries; values can stand above or below the compound they belong to.

What was measured:
human VAChT = target: T1, human VAChT (Homo sapiens, UniProt Q16572); assay: VAChT binding, competition against [^3H]vesamicol
T1 sequence (Q16572 1-532): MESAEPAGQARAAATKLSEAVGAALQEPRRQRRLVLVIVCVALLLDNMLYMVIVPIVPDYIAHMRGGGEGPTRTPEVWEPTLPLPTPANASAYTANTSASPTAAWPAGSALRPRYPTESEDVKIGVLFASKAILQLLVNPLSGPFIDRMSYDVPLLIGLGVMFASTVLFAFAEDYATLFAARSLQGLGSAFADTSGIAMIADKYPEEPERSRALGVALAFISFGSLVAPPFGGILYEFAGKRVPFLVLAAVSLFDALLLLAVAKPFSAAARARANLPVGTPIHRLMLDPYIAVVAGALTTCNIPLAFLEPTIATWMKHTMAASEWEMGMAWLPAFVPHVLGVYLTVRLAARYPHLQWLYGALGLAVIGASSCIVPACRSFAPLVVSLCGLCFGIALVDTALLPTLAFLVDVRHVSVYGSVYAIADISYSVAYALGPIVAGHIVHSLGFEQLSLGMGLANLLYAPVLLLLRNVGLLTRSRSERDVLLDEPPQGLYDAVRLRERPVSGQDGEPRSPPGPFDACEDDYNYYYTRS

[1] = Tissue biodistribution and regional brain uptake in rats; assay type: in vivo, male Sprague-Dawley rats; settings: for Blood uptake: i.v., mean ± SD, n=4 rats
[2] = Ex vivo autoradiography of rat brain; assay type: in vivo, male Sprague-Dawley rat; settings: rat sacrificed 1 h p.i., 1 mm coronal sections
Summary of the method: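 A single mature male Sprague-Dawley rat received ∼500 μCi of the 18F-labelled test compound by tail-vein injection under isoflurane/oxygen anaesthesia. The rat recovered and was euthanised 1 h later. The brain was taken out quickly and set in a metal brain matrix with 1 mm slots. A 1.0 mm slice through the striatum was imaged by flatbed scanner and by electronic autoradiography.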

[3] = 5 min p.i., rat brain dissection

IC50 (human VAChT): 1.68 ± 0.04 nM
Compound: Nc1ccc(C(=O)C2CCN([C@@H]3Cc4ccccc4C[C@H]3O)CC2)cc1 (racemic) [Compound 9c, (±)-trans-2-Hydroxy-3-(4-(4-aminobenzoyl)piperidino)tetralin]

IC50 (human VAChT): 0.48 ± 0.03 nM
Compound: O=C(c1ccc([N+](=O)[O-])cc1)C1CCN([C@@H]2Cc3ccccc3C[C@H]2O)CC1 (racemic) [Compound 9d, (±)-trans-2-Hydroxy-3-(4-(4-nitrobenzoyl)piperidino)tetralin]

Compound: (-)-trans-2-Hydroxy-3-(4-(4-[^18F]fluorobenzoyl)piperidino)tetralin [(-)-[^18F]9e]
Bone uptake ([1]; 5 min p.i.): 0.334 ± 0.047 %ID/g | Brain uptake ([1]; 5 min p.i.): 0.823 ± 0.091 %ID/g | Fat uptake ([1]; 5 min p.i.): 0.132 ± 0.095 %ID/g | Heart uptake ([1]; 5 min p.i.): 0.321 ± 0.027 %ID/g | Kidney uptake ([1]; 5 min p.i.): 2.02 %ID/g and 2.018 ± 0.448 %ID/g | Muscle uptake ([1]; 5 min p.i.): 0.091 ± 0.018 %ID/g | Blood uptake ([1]; 5 min p.i.): 0.073 ± 0.010 %ID/g | Initial uptake in cerebellum [1, 3]: 0.743 %ID/g | Initial uptake in cortex [1, 3]: 0.911 %ID/g | Initial uptake in hippocampus [1, 3]: 0.837 %ID/g | Initial uptake in striatum [1, 3]: 0.911 %ID/g | Bone uptake ([1]; 30 min p.i.): 0.157 ± 0.004 %ID/g | Brain uptake ([1]; 30 min p.i.): 0.226 ± 0.014 %ID/g | Fat uptake ([1]; 30 min p.i.): 0.207 ± 0.018 %ID/g | Heart uptake ([1]; 30 min p.i.): 0.109 ± 0.014 %ID/g | Kidney uptake ([1]; 30 min p.i.): 1.896 ± 0.333 %ID/g | Lung uptake ([1]; 30 min p.i.): 0.481 ± 0.088 %ID/g | Muscle uptake ([1]; 30 min p.i.): 0.080 ± 0.008 %ID/g | Blood uptake ([1]; 30 min p.i.): 0.037 ± 0.002 %ID/g | Bone uptake ([1]; 1 h p.i.): 0.148 ± 0.015 %ID/g | Brain uptake ([1]; 1 h p.i.): 0.124 ± 0.013 %ID/g | Fat uptake ([1]; 1 h p.i.): 0.241 ± 0.021 %ID/g | Heart uptake ([1]; 1 h p.i.): 0.066 ± 0.008 %ID/g | Kidney uptake ([1]; 1 h p.i.): 1.298 ± 0.372 %ID/g | Lung uptake ([1]; 1 h p.i.): 0.327 ± 0.022 %ID/g | Muscle uptake ([1]; 1 h p.i.): 0.056 ± 0.010 %ID/g | Blood uptake ([1]; 1 h p.i.): 0.029 ± 0.005 %ID/g | Bone uptake ([1]; 2 h p.i.): 0.138 ± 0.006 %ID/g | Brain uptake ([1]; 2 h p.i.): 0.095 ± 0.016 %ID/g | Fat uptake ([1]; 2 h p.i.): 0.249 ± 0.036 %ID/g | Heart uptake ([1]; 2 h p.i.): 0.047 ± 0.009 %ID/g | Kidney uptake ([1]; 2 h p.i.): 1.339 ± 0.160 %ID/g | Lung uptake ([1]; 2 h p.i.): 0.199 ± 0.032 %ID/g | Muscle uptake ([1]; 2 h p.i.): 0.035 ± 0.007 %ID/g | Blood uptake ([1]; 2 h p.i.): 0.020 ± 0.002 %ID/g | accumulation in the cortex (autoradiogram) [2]: moderate accumulation | accumulation in the striatum (autoradiogram) [2]: high accumulation

Ki (human VAChT; VAChT (Ki [nM]), [^3H]vesamicol competition, mean ± SEM): 108 ± 15 nM
Compound: O=C(c1ccc(F)cc1)C1CCN([C@@H]2Cc3ccccc3C[C@H]2O)CC1 (single isomer, unassigned) [(+)-9e]
